Legend:
[1] = Inhibition of beta-hematine formation after 18 to 24 hrs by ferriprotoporphyrin 9 biomineralization inhibition test; format: functional
Outline: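 Haemin chloride (0.5 mg/mL, freshly dissolved in DMSO) was mixed with 10 mg/mL compound solution or solvent in 0.5 M sodium acetate pH 4.4 and incubated 18–24 h at 37 °C. IC₅₀ is the mean of two experiments in triplicate.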

[2] = test system: Plasmodium falciparum; assay: Antimalarial activity against erythrocytic stage chloroquine-sensitive Plasmodium falciparum 3D7 after 48 hrs by fluorescence spectrophotometer; format: functional, organism-based; conditions: 3D7, 48 h
[3] = test system: J774; assay: Cytotoxicity against mouse macrophage J774 cells at 23 uM after 24 hrs by MTT assay; format: cell-based; conditions: j774, 24 h
[4] = test system: HepG2; assay: Cytotoxicity against human HepG2 cells at 23 uM after 24 hrs by MTT assay; format: cell-based; conditions: hepg2, 24 h
[5] = test system: Plasmodium falciparum; assay: Antimalarial activity against erythrocytic stage multidrug-resistant Plasmodium falciparum Dd2 after 48 hrs by fluorescence spectrophotometer; format: functional, organism-based; conditions: Dd2, 48 h
[6] = test system: Plasmodium berghei; assay: Antimalarial activity against Plasmodium berghei str. ANKA infected in NMRI mouse at 10 mg/kg/day, ip for three days measured on day 4 by Giemsa staining; format: functional; conditions: route intraperitoneal
Outline: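 NMRI male mice (20 ± 2 g, groups of five) inoculated on day 0 with 2 × 10⁷ RBCs infected with P. berghei ANKA erythrocytic stages. Two hours later, i.p. dosing at 10 mg/kg/day in DMSO, continued days 1–3.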

[7] = test system: HepG2; assay: Cytotoxicity against human HepG2 cells at 37 uM after 24 hrs by MTT assay; format: cell-based; conditions: hepg2, 24 h
Outline: (§1)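 5 × 10⁴ cells/well were exposed to compound for 24 h. Medium was then removed and MTT (0.4 mg/mL in PBS) added for 1 h. Crystals were dissolved in DMSO and read at 595 nm. % toxicity = (OD control − OD compound)/OD control × 100.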

[8] = test system: J774; assay: Cytotoxicity against mouse macrophage J774 cells at 37 uM after 24 hrs by MTT assay; format: cell-based; conditions: j774, 24 h; outline: as §1
[9] = test system: J774; assay: Cytotoxicity against mouse macrophage J774 cells at 19 uM after 24 hrs by MTT assay; format: cell-based; conditions: j774, 24 h; outline: as §1
[10] = test system: HepG2; assay: Cytotoxicity against human HepG2 cells at 19 uM after 24 hrs by MTT assay; format: cell-based; conditions: hepg2, 24 h; outline: as §1

Row | SMILES | IC50 [1] [µM] | IC50 [2] [µM] | Activity [3] [%] | Activity [4] [%] | IC50 [5] [µM] | inhibition in vivo at 10 mg/kg/day [6] [%] | Activity [7] [%] | Activity [8] [%] | Activity [9] [%] | Activity [10] [%]
1 | O=C1CSC(c2ccc3c(c2)OCO3)N1CCNc1ccnc2cc(Cl)ccc12 (stereo not given) | 58.4 | 0.51 | 47.93 | 25.53 | 0.75 | – | – | – | – | –
2 | Clc1ccc2c(NCc3ccccc3)ccnc2c1 | 46.5 | 0.3 | – | – | 0.33 | 25 | 46.58 | 0 | – | –
3 | CCN(CC)CCCC(C)Nc1ccnc2cc(Cl)ccc12 (stereo not given) [CHLOROQUINE] | 22.3 | – | – | – | – | 100 | – | – | 0 | 0

From ChEMBL document CHEMBL1811834, “Synthesis and antimalarial activity of new heterocyclic hybrids based on chloroquine and thiazolidinone scaffolds” (Bioorg Med Chem, 2011)
